Assay results gathered from unrelated publications.
Compare with care: the assays were run in different laboratories.
Target: Tyrosine-protein kinase Srms (SRMS, Homo sapiens, UniProt Q9H3Y6)

| SMILES | test | setting | remaining binding |
| --- | --- | --- | --- |
| CS(=O)(=O)NCC[C@H](NC(=O)c1cncc2c1cnn2-c1ccc(F)cc1)c1ccnc(S(C)(=O)=O)c1 | cell-free assay, competition with immobilised ligand | 1 µM | 83% |
| N[C@H]1CCN(c2nccc(-c3cnn4ncccc34)n2)C1 | binding | 1 µM | 88% |
| c1cncc(-c2cccc(Nc3nccc(NC4CCCCC4)n3)c2)c1 | binding, competition with immobilised ligand | 10 µM | 71% |
| O=C(NCCCN1CCOCC1)c1ccc(Nc2ncc(Cl)c(-c3ccc(Cl)s3)n2)cc1 | binding, competition with immobilised ligand | 1 µM | 99% |
| O=C(Nc1cccnn1)N1CCC(=Cc2cccc(Oc3ccc(C(F)(F)F)cn3)c2)CC1 | cell-free assay, competition with immobilised ligand | 1 µM | 95% |
| COc1cnc(Nc2cccc(S(N)(=O)=O)c2)nc1N1CCN(c2ccccc2)CC1 | binding, competition with immobilised ligand | 1 µM | 83% |
| CN(C)c1nccc(-c2cnn3ncccc23)n1 | binding | 1 µM | 64% |
| FC(F)(F)Oc1cccc(-c2cnc3ccc(-c4ccncc4)nn23)c1 | cell-free assay, competition with immobilised ligand | 5 µM | 65% |
| O=C(Nc1c[nH]nc1C(=O)NC1CCNCC1)c1cc(F)cc(F)c1 | binding, competition with immobilised ligand | 1 µM | 84% |
| CN([C@@H]1CCc2c(CC(=O)O)c3ccccc3n2C1)S(=O)(=O)c1ccc(F)cc1 | cell-free assay, competition with immobilised ligand | 1 µM | 81% |
| O=C(c1ccc(Nc2nccc(-c3cc4ccccc4s3)n2)cc1)N1CCC(N2CCCC2)CC1 | binding, competition with immobilised ligand | 1 µM | 73% |
| C[C@@H](c1ccc(-n2cnc3c(N)ncnc32)cc1)N1CCc2nn(C)c(Cc3ccccc3)c2C1=O | binding, competition with immobilised ligand | 0.1 µM | 44% |
| F[C@@H]1CCN(c2nccc(-c3cnn4ncccc34)n2)C1 | binding | 1 µM | 100% |
| O=C(c1ccc(Nc2ncc(Cl)c(-c3cc4ccccc4s3)n2)cc1)N1CCC(N2CCCC2)CC1 | binding, competition with immobilised ligand | 1 µM | 81% |
| CN(c1nccc(-c2cnn3ncccc23)n1)C1CC1 | binding | 1 µM | 100% |
| COc1ncc2cc3ccccc3nc2c1C#N | cell-free assay, competition with immobilised ligand | 5 µM | 100% |
| c1cnn2ncc(-c3ccnc(N4CCC45COC5)n3)c2c1 | binding | 1 µM | 70% |
| O=C(NS(=O)(=O)c1ccc(NCC2CCOCC2)c([N+](=O)[O-])c1)c1ccc(N2CCN(Cc3ccc(C(F)(F)F)cc3-c3ccc(Cl)cc3)CC2)cc1Oc1cnc2[nH]ccc2c1 | cell-free assay, competition with immobilised ligand | 1 µM | 79% |
| COc1ccnn2ncc(-c3ccnc(N(C)C)n3)c12 | binding | 1 µM | 78% |
| COc1cc(-c2cn(C3CCc4ccccc4N(CC(F)(F)F)C3=O)nn2)ccc1-n1ccc(C)n1 (stereo not shown) | cell-free assay, competition with immobilised ligand | 1 µM | 84% |
| CN(C)c1nccc(-c2cnc3ncccn23)n1 | binding | 1 µM | 63% |
| N#CC1(c2ccccn2)CCN(Cc2cc(C(=O)N3CCCC3)c(=O)n3ccccc23)CC1 | cell-free assay, competition with immobilised ligand | 1 µM | 100% |
